Peptide text beside a SMILES is read from it.
Target: MT1-160p (Homo sapiens, UniProt P50281)
Assay: Phage ELISA, apparent Kd of phage-displayed peptide with MT1-160p
Assay type: binding
Summary of the method: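 MT1-160p (MT1-MMP residues 160–174) coated at 100 µg/ml in carbonate buffer pH 9.6, 4°C overnight, then blocked with 1% BSA/PBS. Selected phages bound 2 h at 37°C, then PBST washes. Mouse anti-M13 (1:1000) 1 h at 37°C, then HRP goat anti-mouse (1:2500). TMB 30 min at 37°C in the dark, stopped with 2 M H2SO4, A450. Coated wells without phage served as blanks.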

How did the Kd turn out when CC(C)C[C@H](NC(=O)[C@H](Cc1ccccc1)NC(=O)[C@@H](NC(=O)[C@H](CCCCN)NC(=O)[C@@H](NC(=O)[C@H](CC(N)=O)NC(=O)[C@H](Cc1c[nH]cn1)NC(=O)[C@H](CC(C)C)NC(=O)[C@H](Cc1c[nH]cn1)NC(=O)[C@H](CCCCN)NC(=O)[C@H](Cc1c[nH]c2ccccc12)NC(=O)[C@@H](N)Cc1c[nH]cn1)[C@@H](C)O)[C@@H](C)O)C(=O)O [MT1-AF7p] (H-HWKHLHNTKTFL-OH) was run?
Its Kd is 0.075 nM.

From publication PMC3085951 (Journal of controlled release : official journal of the …, 2011)
